Mdm2 MdmX PPI = inhibitors of human Mdm2-MdmX association, primary screen, cell-based, luminescence, split luciferase, SaOS-2, uHTS | SaOS-2 split-luciferase Mdm2/MdmX complementation | inhibition, % at 8 µM | Protein Mdm4 (Homo sapiens) + E3 ubiquitin-protein ligase Mdm2 (Homo sapiens), … | 330,000 compounds, 3% hits;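 active = inhibition of at least 50% at 8 µM in the primary screen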
Target sequence (O15151 whole entry, looked up): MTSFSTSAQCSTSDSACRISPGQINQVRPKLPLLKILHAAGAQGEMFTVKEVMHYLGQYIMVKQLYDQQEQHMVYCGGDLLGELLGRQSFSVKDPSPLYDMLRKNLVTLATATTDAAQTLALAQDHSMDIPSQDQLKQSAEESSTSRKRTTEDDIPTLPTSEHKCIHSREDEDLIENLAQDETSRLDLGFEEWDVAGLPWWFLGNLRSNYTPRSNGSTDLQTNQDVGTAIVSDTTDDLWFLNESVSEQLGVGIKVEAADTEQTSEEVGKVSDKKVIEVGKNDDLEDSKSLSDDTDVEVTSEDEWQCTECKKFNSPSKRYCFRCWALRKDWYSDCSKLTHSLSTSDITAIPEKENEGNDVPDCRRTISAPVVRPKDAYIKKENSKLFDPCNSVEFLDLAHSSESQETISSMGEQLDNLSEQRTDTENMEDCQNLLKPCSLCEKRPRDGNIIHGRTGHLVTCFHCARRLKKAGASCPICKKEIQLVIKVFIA
Target sequence (Q00987 whole entry, looked up): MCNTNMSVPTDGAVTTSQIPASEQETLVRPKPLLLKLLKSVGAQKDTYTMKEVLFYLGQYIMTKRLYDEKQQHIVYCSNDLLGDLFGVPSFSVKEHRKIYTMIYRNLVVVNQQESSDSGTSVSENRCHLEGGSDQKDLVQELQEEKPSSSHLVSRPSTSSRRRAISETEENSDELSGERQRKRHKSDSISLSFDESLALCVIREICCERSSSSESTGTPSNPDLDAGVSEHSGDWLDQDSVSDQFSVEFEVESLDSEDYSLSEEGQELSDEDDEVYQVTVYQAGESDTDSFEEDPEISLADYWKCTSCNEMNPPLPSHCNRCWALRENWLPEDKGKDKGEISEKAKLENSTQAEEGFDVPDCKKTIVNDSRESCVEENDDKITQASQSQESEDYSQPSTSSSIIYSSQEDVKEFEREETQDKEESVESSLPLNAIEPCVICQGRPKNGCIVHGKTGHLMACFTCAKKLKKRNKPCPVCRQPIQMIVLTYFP
aSyn 5UTR inh = MLPCN primary screen, SNCA 5' untranslated region | alpha-synuclein 5'UTR reporter, inhibitor activity | inhibition, % (tested at 7.5 µM) | 300,000 compounds, 0.82% hits; in the data active = inhibition above about 60%;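 also: H4 neuroglioblastoma cells stably carrying SNCA 5'UTR luciferase fusion; 0% = DMSO wells and 100% = positive control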
VIM-2 inhibitor = VIM-2 metallo-beta-lactamase inhibitors, primary screen, biochemical, epi-absorbance readout, Pseudomonas aeruginosa enzyme | 290,000 compounds, 0.89% hits | inhibition, % at 5.6 µM | purified VIM-2, nitrocefin hydrolysis, epi-absorbance fluorescence;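 active = inhibition above the mean of all tested compounds plus 3 SD, cutoff set per screening run, cut at about 7.5% in these data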;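 also: red hydrolysis product quenches plate fluorescence so inhibitors raise well fluorescence; 0% = enzyme with DMSO and 100% = DMSO without enzyme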
IMP-1 inhibitor = IMP-1 metallo-beta-lactamase inhibitors, primary screen, biochemical, epi-absorbance readout, Pseudomonas aeruginosa enzyme. inhibition, % at 5.6 µM. purified IMP-1, nitrocefin hydrolysis, epi-absorbance fluorescence. 290,000 compounds, 0.45% hits. metallo-beta-lactamase IMP-1 (Pseudomonas aeruginosa);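 active = inhibition above the mean plus 3 SD of all compounds in the same screening run, cut at about 4.5% in these data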;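 also: 0% = IMP-1 with DMSO and 100% = DMSO wells lacking enzyme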
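Material – recombinant IMP-1 enzyme, purified · Amount – IMP-1 0.2 nM before substrate addition · Medium – HEPES buffer pH 7.1 with ZnSO4 and Brij 35 · Timing – 25 °C, 15 min preincubation, 25 min reaction · Measured by – plate fluorescence quenching by hydrolysis product, ex 480/em 530 nm · Read-out – percent enzyme inhibition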
Jurkat NFkB inh = inhibitors of induced NF-kB luciferase reporter, primary screen, TCR NF-kB activation inhibitor project, cell-based, luminescence, uHTS; Jurkat, PMA/ionomycin-induced NF-kB luciferase reporter; inhibition, % at 4 µM; 330,000 compounds, 0.53% hits; AID 435003, 2010; in the data active = inhibition above about 50%
697 NFkB inh = inhibitors of PMA/ionomycin-induced NF-kB reporter, 697 cells, primary screen, B-cell NF-kB inhibitor project, cell-based, luminescence, uHTS; 697 B-cell NF-kB luciferase reporter, 16 h; inhibition, % at 4 µM; 330,000 compounds, 0.33% hits; AID 435022, 2010; in the data active = inhibition above about 35%
Mdm2 MdmX conf = Mdm2-MdmX complex disruptors, retested hits, confirmation, luminescence, single concentration. Mdm2-MdmX binding, luminescent assay. 10,000 compounds, 55% hits. AID 489028, 2010. shares compounds with Mdm2 MdmX PPI. inhibition, % at 8 µM; in the data active = inhibition above about 40%
Full FLuc ctr = full-length luciferase signal inhibition, confirmation, counter-screen for Mdm2/MdmX interaction inhibitor project, cell-based, single concentration, SaOS-2; shares compounds with Mdm2 MdmX PPI; SaOS-2 full-length luciferase counterscreen, luminescence; inhibition, % at 8 µM; 6,200 compounds, 77% hits;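 active = mean inhibition at 8 µM reaching about 37%, which flags the compound as non-specific, limit read from the data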;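 also: p53-null SaOS-2 cells with luciferase driven by a doxycycline-inducible promoter; compound on cells about two nights before reading with doxycycline added after day one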
* = called active by the depositor; · = no result shown. Rows were chosen to be rich in hits. Some 4.7% of all compounds tested hit in one or more screens of this group.

SMILES | Mdm2 MdmX PPI | aSyn 5UTR inh | VIM-2 inhibitor | IMP-1 inhibitor | Jurkat NFkB inh | 697 NFkB inh | Mdm2 MdmX conf | Full FLuc ctr
CC(=O)c1ccc(N2CCC(c3cc(-c4ccc(Cl)cc4Cl)n[nH]3)CC2)c([N+](=O)[O-])c1 | 52.1* | 36.1 | -2.1 | -0.7 | 21.6 | -2.1 | 37.1 | ·
CCOc1ccc(C(C)=O)cc1COC(=O)CNC(=O)C12CC3CC(CC(C3)C1)C2 | 56.8* | · | · | · | 14.3 | -2.8 | 1.8 | ·
C/C(=N\NC(=O)c1ccc(O)cc1)c1cccc(NC(=O)c2ccc(Cl)cc2)c1 | 58.3* | -161.4 | · | · | -41.2 | -48.8 | -2.6 | ·
CC(C)CN(Cc1cc(=O)oc2cc(-c3ccccc3)c(O)cc12)CC(C)C | 79.9* | 46.9 | -0.5 | -2.1 | -8.6 | -91.4 | -5.3 | ·
COc1ccc(C(=O)Nc2ccc3nc(N4CCN(C)CC4)cc(C)c3c2)c(OC)c1 | 36.9 | -78.0 | 0.5 | -1.1 | -1.5 | -8.3 | · | ·
COCCn1c(C)cc(O)c(C(=O)Nc2cccc(Cl)c2)c1=O | 64.9* | -0.7 | -2.7 | -1.1 | 9.0 | -3.4 | 51.8* | 41.6*
CCCc1nn2c(=O)cc(COc3ccc(NC(=O)c4ccco4)cc3)nc2s1 | 74.1* | -3.0 | -2.2 | -4.3 | 7.1 | -17.1 | -0.2 | ·
C[C@@]12C(=O)N(CC3CCCO3)CC(=O)N1[C@H]1c3ccccc3OC[C@@H]1[C@@H]2c1ccccc1 (some centres not stated) | 12.9 | · | · | · | -3.2 | -4.7 | · | ·
O=C(c1ccc(S(=O)(=O)c2ccccc2Cl)c([N+](=O)[O-])c1)N1CCCCCC1 | 50.5* | -97.9 | -1.4 | -1.8 | 21.3 | -24.1 | 24.7 | ·
Cc1ccc(OCCSc2nc3ccccc3n2CCC(=O)O)cc1 | 5.8 | 7.1 | -1.2 | -1.4 | 0.9 | -7.6 | · | ·
CC(=O)c1c(C)[nH]c(C(=O)Nc2ccc(F)c(F)c2F)c1C | 0.4 | -25.2 | -1.6 | -2.3 | -5.5 | -2.4 | · | ·
O=S1(=O)c2ccc(Br)cc2N2CCC[C@H]2CN1Cc1ccccc1 | 51.8* | · | · | · | · | -44.1 | 51.1* | 37.1*
Cc1ccc2c(c1)c1c(n2CC(O)Cn2ccnc2C)C(=O)CCC1 (configuration not stated) | 31.3 | -27.0 | 0.7 | -0.6 | -12.4 | -1.0 | · | ·
C=CCc1cccc(/C=N/NC(=O)c2ccccc2OC)c1O | 65.7* | 7.8 | 0.2 | -0.3 | 16.0 | -12.7 | 70.3* | 46.8*
O=C(Nc1ccccc1)c1nc[nH]c1C(=O)NCCN(CCNC(=O)c1[nH]cnc1C(=O)Nc1ccccc1)CCNC(=O)c1[nH]cnc1C(=O)Nc1ccccc1 | 62.2* | · | · | · | -3.0 | 9.5 | 8.8 | ·
COc1cc2nc(SCC(N)=O)n(CCC3=CCCCC3)c(=O)c2cc1OC | 79.6* | 21.4 | -3.5 | -3.9 | 15.3 | -0.4 | 14.2 | ·
CN(C)CCCN(C(=O)c1ccc2c(c1)CCCC2)c1nc2ccc(Cl)cc2s1 | 54.3* | -69.8 | -3.3 | -1.6 | 7.5 | -25.1 | 19.4 | ·
O=C(Nc1ccccc1)c1nc[nH]c1C(=O)NCCCCCCNC(=O)c1[nH]cnc1C(=O)Nc1ccccc1 | 87.2* | · | · | · | 11.5 | 13.8 | 33.5 | ·
Cc1cccc(-n2c(Cc3ccccc3)n[nH]c2=S)c1 | -22.2 | 19.4 | 3.0 | -1.1 | 19.7 | 9.5 | · | ·
COc1ccc(Br)cc1/C=C/c1ccc2cccc(O)c2n1 | 50.6* | 56.6 | -2.4 | -1.3 | -2.4 | -14.3 | 37.9 | ·
Cc1ccc(N(C(=O)c2ccccc2Cl)C2=NC(C)CS2)c(C)c1 (configuration not stated) | 15.3 | -5.2 | -1.1 | -4.7 | -4.7 | -3.7 | · | ·
O=C(NC(=S)Nc1nc(-c2ccc(Br)cc2)cs1)c1ccco1 | -14.3 | -28.0 | -4.7 | -2.3 | -28.9 | -27.1 | · | ·
Cc1ccc(-c2csc(NC(=S)NC(=O)/C=C/c3ccco3)n2)cc1 | 59.2* | -25.2 | -5.0 | -2.1 | 49.1 | -70.8 | 51.4* | 59.3*
CC1=NN(c2ccccc2)C(=O)/C1=C/C=C/c1ccccc1 | 64.9* | -49.6 | -3.0 | -0.1 | 20.2 | -89.7 | 52.2* | 49.2*
C=CCc1cccc(/C=N/NC(=O)C(C)Nc2ccc(C)cc2)c1O (configuration not stated) | 69.6* | 0.4 | -3.6 | -3.0 | 3.1 | 7.4 | 66.8* | 41.8*
SMILES | Mdm2 MdmX PPI | aSyn 5UTR inh | VIM-2 inhibitor | IMP-1 inhibitor | Jurkat NFkB inh | 697 NFkB inh | Mdm2 MdmX conf | Full FLuc ctr
COc1cccc(C2=NOC(C(=O)NCc3ccc(F)cc3)C2)c1 (configuration not stated) | 22.4 | -10.5 | -3.5 | -1.6 | -4.0 | -8.8 | · | ·
COc1cc(C(F)(F)F)ccc1C(=O)NCCc1ccco1 | -21.2 | -162.9 | -4.2 | -3.3 | -77.2 | -75.0 | · | ·
COc1ccc(Nc2nc(-c3sc(C)nc3C)cs2)c(OC)c1 | 64.6* | -123.6 | -0.6 | -5.2 | 47.1 | -58.4 | 56.3* | 63.2*
Fc1ccc(Nc2nc3ccccc3s2)cc1 | -154.9 | -207.2 | 0.1 | -2.7 | -94.0 | -54.8 | · | ·
COc1ccccc1-n1c(=O)c2c3c(sc2n2c(=S)[nH]nc12)CCC3 | 11.7 | 21.6 | -3.3 | -3.5 | 11.6 | 12.3 | · | ·
CCN1C(=O)c2cccc3c(NC(=O)c4ccc5c(c4)OCCO5)ccc1c23 | 51.0* | -79.1 | -0.8 | -4.7 | -14.6 | 2.7 | 3.6 | ·
CCOc1cc(/C=N/NC(=O)c2cc(C)[nH]n2)ccc1OC(=O)c1ccc([N+](=O)[O-])cc1 | 12.0 | 1.8 | -1.0 | -1.8 | -4.9 | 15.3 | · | ·
CCCCCC(=O)Nc1nc(C)c(-c2csc(Nc3ccc(Cl)cc3)n2)s1 | 17.5 | -55.5 | -3.2 | -1.5 | -6.9 | 6.5 | · | ·
Cc1nnc(N2CCCC(C(=O)NCc3ccc(OC(C)C)cc3)C2)c2nn(-c3ccccc3)c(C)c12 (configuration not stated) | 51.5* | -29.6 | 0.2 | -0.9 | 4.1 | -34.5 | 2.6 | ·
